In ChEMBL document CHEMBL4376814, “Novel cyclin-dependent kinase 9 (CDK9) inhibitor with suppression of cancer stemness activity against non-small-cell lung cancer” (Eur J Med Chem, 2019):
Activity calls are given as the source filed them. No cut-off for these calls is given here.

How the values were obtained:
A549 [1] = experiment: Induction of apoptosis in human A549 cells assessed as viable cells at 1 uM after 48 hrs by AnnexinV-FITC/PI staining-based flow cytometric analysis (reference value: 88.8%); assay type: functional; conditions: A549, 48 h, read-out: Activity
NCI-H1299 [2] = experiment: Induction of apoptosis in human H1299 cells assessed as reduction in Bcl-2 level at 0.25 to 1 uM after 24 hrs by Western blot analysis; assay type: functional, cell-based
Outline: (§1)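 A549 or H1299 cells exposed to the indicated concentrations for 24 h. Protein extracts then immunoblotted for apoptosis-pathway proteins (Bcl2, Bim, cleaved caspase 3).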

NCI-H1299 [3] = experiment: Induction of apoptosis in human H1299 cells assessed as increase in Bim level at 0.25 to 1 uM after 24 hrs by Western blot analysis; assay type: functional, cell-based; outline: as §1
NCI-H1299 [4] = experiment: Induction of apoptosis in human H1299 cells assessed as increase in cleaved caspase 3 expression at 0.25 to 1 uM after 24 hrs by Western blot analysis; assay type: functional, cell-based; outline: as §1
NCI-H1299 [5] = experiment: Induction of apoptosis in human H1299 cells assessed as activation of caspase 3 at 0.25 to 1 uM after 24 hrs by Western blot analysis; assay type: functional, cell-based; outline: as §1
A549 [6] = experiment: Downregulation of cyclin T1 expression in human A549 cells at 0.25 to 1 uM after 24 hrs by Western blot analysis; assay type: functional, cell-based
Outline: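 A549 and H1299 cells treated for 24 h with serial dilutions alongside a DMSO control. Protein extracts resolved and immunoblotted.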

[7] = test system: Tyrosine-protein kinase ABL1 (Homo sapiens), P00519 [T315I]; experiment: Inhibition of recombinant human ABL T315I mutant (27 to end residues) at 1 uM using EAIYAAPFAKKK as substrate measured after 40 mins in presence of [gamma33P]ATP by scintillation counting method relative to control
[8] = target: Activated CDC42 kinase 1 (Homo sapiens) (UniProt Q07912); experiment: Inhibition of recombinant human ACK1 (1 to 389 residues) at 1 uM using EFPIYDFLPAKKK as substrate measured after 40 mins in presence of [gamma33P]ATP by scintillation counting method relative to control
[9] = target: Cytoplasmic tyrosine-protein kinase BMX (Homo sapiens) (UniProt P51813); experiment: Inhibition of full-length recombinant human BMX at 1 uM using poly(Glu, Tyr) 4:1 as substrate measured after 40 mins in presence of [gamma33P]ATP by scintillation counting method relative to control
Chain of Cytoplasmic tyrosine-protein kinase BMX (Homo sapiens) (P51813 whole entry): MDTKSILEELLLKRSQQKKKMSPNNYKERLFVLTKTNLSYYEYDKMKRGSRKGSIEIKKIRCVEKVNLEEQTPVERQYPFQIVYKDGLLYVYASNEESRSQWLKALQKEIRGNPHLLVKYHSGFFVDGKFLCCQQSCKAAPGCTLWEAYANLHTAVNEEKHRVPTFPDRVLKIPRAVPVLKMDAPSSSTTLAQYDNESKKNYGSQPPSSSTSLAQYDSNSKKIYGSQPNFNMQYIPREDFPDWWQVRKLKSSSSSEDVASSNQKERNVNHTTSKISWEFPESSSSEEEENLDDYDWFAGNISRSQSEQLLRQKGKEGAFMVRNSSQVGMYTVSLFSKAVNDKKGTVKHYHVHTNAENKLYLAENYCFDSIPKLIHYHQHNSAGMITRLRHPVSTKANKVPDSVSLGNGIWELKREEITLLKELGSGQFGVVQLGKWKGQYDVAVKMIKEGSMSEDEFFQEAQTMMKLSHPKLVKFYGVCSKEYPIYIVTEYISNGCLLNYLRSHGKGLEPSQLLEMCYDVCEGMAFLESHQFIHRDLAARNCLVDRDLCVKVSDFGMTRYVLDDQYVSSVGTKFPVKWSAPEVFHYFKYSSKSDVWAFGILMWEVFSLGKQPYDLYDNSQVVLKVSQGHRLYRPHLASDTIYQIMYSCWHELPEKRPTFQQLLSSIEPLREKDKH
Outline: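 Percent inhibition of kinase activity at a single compound concentration, measured by the outsourced Eurofins KinaseProfiler panel. Values are the mean of two independent experiments.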

[10] = target: Calcium/calmodulin-dependent protein kinase type 1B (Homo sapiens) (UniProt Q6P2M8); experiment: Inhibition of full-length recombinant human CaMK1 beta at 1 uM using KKLRRTLSFAEPG as substrate measured after 40 mins in presence of [gamma33P]ATP by scintillation counting method relative to control
Outline: (§2)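 Single-point inhibition at 1 µM was measured in the Eurofins KinaseProfiler panel. Values are the mean of two independent experiments.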

[11] = target: Serine/threonine-protein kinase MRCK alpha (Homo sapiens) (UniProt Q5VT25); experiment: Inhibition of recombinant human MRCKalpha (1 to 473 residues) at 1 uM using KKRNRTLTV as substrate measured after 40 mins in presence of [gamma33P]ATP by scintillation counting method relative to control
[12] = test system: Serine/threonine-protein kinase Nek4 (Homo sapiens), P51957 [P225A]; experiment: Inhibition of recombinant full-length human NEK4 P225A mutant at 1 uM using myelin basic protein as substrate measured after 40 mins in presence of [gamma33P]ATP by scintillation counting method relative to control
Chain of Serine/threonine-protein kinase Nek4 (Homo sapiens), P51957 [P225A] (P51957 whole entry P225A): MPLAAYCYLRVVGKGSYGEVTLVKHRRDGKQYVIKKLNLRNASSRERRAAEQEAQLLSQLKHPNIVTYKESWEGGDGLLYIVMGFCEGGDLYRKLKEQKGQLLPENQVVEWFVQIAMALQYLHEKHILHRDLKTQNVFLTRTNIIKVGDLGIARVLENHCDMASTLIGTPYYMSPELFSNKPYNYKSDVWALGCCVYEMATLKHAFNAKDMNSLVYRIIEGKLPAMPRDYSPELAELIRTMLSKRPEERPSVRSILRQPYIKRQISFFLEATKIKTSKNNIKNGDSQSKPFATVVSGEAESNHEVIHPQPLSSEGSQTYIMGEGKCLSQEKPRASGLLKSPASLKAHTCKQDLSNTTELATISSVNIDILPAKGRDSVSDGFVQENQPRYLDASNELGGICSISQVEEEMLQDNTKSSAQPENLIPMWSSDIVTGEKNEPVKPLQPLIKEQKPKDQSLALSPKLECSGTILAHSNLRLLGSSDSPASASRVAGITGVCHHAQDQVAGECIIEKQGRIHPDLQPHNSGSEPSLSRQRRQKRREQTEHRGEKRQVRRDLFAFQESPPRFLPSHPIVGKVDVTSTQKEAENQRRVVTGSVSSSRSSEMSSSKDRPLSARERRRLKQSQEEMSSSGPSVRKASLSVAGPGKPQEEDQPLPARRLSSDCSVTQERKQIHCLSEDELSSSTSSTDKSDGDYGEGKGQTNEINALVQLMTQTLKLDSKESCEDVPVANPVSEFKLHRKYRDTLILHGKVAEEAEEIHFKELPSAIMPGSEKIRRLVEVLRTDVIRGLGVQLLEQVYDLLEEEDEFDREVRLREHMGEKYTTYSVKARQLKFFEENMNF

[13] = target: Serine/threonine-protein kinase Nek7 (Homo sapiens) (UniProt Q8TDX7); experiment: Inhibition of recombinant human NEK7 (2 to end residues) at 1 uM using FLAKSFGSPNRAY as substrate measured after 40 mins in presence of [gamma33P]ATP by scintillation counting method relative to control
[14] = target: NUAK family SNF1-like kinase 2 (Homo sapiens) (UniProt Q9H093); experiment: Inhibition of recombinant full-length human NUAK2 at 1 uM using KKKVSRSGLYRSPSMPENLNRPR as substrate measured after 40 mins in presence of [gamma33P]ATP by scintillation counting method relative to control
[15] = target: Eukaryotic translation initiation factor 2-alpha kinase 3 (Homo sapiens) (UniProt Q9NZJ5); experiment: Inhibition of recombinant human PEK (536 to end residues) at 1 uM using RSRSRSRSRSRSR as substrate measured after 40 mins in presence of [gamma33P]ATP by scintillation counting method relative to control
[16] = target: Receptor tyrosine-protein kinase erbB-4 (Homo sapiens) (UniProt Q15303); experiment: Inhibition of recombinant human ErbB4 (706 to 991 residues) at 1 uM using poly(Glu, Tyr) 4:1 as substrate measured after 40 mins in presence of [gamma33P]ATP by scintillation counting method relative to control
[17] = target: Serine/threonine-protein kinase PLK1 (Homo sapiens) (UniProt P53350); experiment: Inhibition of full length human PLK1 at 1 uM using casein as substrate measured after 40 mins in presence of [gamma33P]ATP by scintillation counting method
Chain of Serine/threonine-protein kinase PLK1 (Homo sapiens) (P53350 whole entry): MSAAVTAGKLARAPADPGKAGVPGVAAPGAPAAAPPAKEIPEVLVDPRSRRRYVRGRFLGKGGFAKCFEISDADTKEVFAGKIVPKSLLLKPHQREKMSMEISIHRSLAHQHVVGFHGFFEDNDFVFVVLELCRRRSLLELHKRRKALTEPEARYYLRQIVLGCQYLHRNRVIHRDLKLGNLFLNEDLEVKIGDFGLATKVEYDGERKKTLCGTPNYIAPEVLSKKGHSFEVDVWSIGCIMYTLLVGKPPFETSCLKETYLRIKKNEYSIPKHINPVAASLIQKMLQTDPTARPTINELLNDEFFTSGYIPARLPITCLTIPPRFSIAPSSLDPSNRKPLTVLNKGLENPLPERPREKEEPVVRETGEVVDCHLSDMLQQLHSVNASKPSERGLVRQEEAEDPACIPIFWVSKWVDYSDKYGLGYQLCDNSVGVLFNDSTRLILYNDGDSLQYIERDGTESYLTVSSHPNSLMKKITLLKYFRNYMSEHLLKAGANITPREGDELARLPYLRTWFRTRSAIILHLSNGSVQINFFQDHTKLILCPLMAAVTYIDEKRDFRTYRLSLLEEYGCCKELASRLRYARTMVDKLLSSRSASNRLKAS

[18] = target: Serine/threonine-protein kinase PRP4 homolog (Homo sapiens) (UniProt Q13523); experiment: Inhibition of human PRP4 (663 to end residues) at 1 uM using casein as substrate measured after 120 mins in presence of [gamma33P]ATP by scintillation counting method relative to control; outline: as §2
[19] = target: G protein-coupled receptor kinase 6 (Homo sapiens) (UniProt P43250); experiment: Inhibition of recombinant full-length human GRK6 at 1 uM using casein as substrate measured after 40 mins in presence of [gamma33P]ATP by scintillation counting method relative to control
Chain of G protein-coupled receptor kinase 6 (Homo sapiens) (P43250 whole entry, looked up): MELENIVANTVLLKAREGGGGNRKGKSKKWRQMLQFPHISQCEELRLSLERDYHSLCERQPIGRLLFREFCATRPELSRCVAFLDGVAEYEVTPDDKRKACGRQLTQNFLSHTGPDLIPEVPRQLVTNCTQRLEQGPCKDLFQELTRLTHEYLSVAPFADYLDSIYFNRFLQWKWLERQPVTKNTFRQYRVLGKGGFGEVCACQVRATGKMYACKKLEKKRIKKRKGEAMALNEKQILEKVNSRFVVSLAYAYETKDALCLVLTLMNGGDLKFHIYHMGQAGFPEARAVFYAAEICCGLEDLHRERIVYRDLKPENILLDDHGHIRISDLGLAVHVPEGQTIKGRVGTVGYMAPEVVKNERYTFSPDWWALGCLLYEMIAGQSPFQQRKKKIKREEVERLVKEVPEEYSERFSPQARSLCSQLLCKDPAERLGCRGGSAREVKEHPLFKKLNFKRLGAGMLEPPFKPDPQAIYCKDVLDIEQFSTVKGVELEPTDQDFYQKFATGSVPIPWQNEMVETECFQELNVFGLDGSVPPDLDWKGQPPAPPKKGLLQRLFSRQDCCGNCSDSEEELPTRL

[20] = target: SRSF protein kinase 1 (Homo sapiens) (UniProt Q96SB4); experiment: Inhibition of human SRPK1 (2 to end residues) at 1 uM using RSRSRSRSRSRSRSR as substrate measured after 40 mins in presence of [gamma33P]ATP by scintillation counting method relative to control; outline: as §2
[21] = target: Tyrosine-protein kinase Lck (Homo sapiens) (UniProt P06239); experiment: Inhibition of recombinant full-length human LCK activated at 1 uM using KVEKIGEGTYGVVYK as substrate measured after 40 mins in presence of [gamma33P]ATP by scintillation counting method relative to control
Chain of Tyrosine-protein kinase Lck (Homo sapiens) (P06239 2-509 limits assumed): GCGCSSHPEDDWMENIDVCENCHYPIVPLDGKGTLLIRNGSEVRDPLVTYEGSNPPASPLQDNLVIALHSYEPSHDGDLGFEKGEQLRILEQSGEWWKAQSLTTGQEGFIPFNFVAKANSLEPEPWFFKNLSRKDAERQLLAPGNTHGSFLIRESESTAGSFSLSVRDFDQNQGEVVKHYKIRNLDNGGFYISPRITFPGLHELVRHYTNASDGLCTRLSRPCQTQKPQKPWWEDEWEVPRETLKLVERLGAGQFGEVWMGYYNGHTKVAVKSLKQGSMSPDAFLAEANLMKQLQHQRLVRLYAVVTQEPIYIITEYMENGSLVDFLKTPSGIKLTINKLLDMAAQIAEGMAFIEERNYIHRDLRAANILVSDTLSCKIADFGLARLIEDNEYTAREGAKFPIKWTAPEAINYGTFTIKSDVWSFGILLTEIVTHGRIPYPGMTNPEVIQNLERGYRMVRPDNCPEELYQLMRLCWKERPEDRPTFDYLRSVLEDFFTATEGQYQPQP

[22] = target: Serine-protein kinase ATM (Homo sapiens) (UniProt Q13315); experiment: Inhibition of recombinant full-length human ATM at 1 uM using GST-cMyc-p53 as substrate measured after 40 mins by ELISA relative to control
[23] = target: PI3K p110 beta/p85 alpha (Homo sapiens) (UniProt P27986+P42338); experiment: Inhibition of recombinant full-length human PI3K p110beta/p85alpha at 1 uM using phosphatidylinositol-4, 5-bisphosphate as substrate measured after 40 mins by fluorescence assay relative to control; assay type: protein-complex assay
Chain of PI3K p110 beta/p85 alpha (Homo sapiens) (P27986 2-724 limits assumed): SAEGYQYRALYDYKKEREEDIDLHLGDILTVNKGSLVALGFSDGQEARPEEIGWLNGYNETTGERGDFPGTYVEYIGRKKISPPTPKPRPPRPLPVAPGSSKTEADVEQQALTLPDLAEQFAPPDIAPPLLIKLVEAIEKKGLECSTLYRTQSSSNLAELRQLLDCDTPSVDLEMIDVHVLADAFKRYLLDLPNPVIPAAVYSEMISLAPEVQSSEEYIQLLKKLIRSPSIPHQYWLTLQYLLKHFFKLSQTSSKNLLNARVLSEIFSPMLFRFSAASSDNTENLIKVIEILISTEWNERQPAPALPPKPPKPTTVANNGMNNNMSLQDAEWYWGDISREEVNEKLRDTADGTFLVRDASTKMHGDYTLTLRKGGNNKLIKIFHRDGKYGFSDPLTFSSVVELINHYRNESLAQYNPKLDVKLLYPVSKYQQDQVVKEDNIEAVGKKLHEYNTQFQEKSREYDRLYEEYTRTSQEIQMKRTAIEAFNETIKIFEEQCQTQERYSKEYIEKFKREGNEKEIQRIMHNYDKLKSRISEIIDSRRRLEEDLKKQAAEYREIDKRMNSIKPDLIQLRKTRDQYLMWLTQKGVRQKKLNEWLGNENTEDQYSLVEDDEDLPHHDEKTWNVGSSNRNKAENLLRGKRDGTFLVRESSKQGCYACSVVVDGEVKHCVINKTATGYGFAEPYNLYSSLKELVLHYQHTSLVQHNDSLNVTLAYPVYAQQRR
Chain of PI3K p110 beta/p85 alpha (Homo sapiens) (P42338 whole entry partner): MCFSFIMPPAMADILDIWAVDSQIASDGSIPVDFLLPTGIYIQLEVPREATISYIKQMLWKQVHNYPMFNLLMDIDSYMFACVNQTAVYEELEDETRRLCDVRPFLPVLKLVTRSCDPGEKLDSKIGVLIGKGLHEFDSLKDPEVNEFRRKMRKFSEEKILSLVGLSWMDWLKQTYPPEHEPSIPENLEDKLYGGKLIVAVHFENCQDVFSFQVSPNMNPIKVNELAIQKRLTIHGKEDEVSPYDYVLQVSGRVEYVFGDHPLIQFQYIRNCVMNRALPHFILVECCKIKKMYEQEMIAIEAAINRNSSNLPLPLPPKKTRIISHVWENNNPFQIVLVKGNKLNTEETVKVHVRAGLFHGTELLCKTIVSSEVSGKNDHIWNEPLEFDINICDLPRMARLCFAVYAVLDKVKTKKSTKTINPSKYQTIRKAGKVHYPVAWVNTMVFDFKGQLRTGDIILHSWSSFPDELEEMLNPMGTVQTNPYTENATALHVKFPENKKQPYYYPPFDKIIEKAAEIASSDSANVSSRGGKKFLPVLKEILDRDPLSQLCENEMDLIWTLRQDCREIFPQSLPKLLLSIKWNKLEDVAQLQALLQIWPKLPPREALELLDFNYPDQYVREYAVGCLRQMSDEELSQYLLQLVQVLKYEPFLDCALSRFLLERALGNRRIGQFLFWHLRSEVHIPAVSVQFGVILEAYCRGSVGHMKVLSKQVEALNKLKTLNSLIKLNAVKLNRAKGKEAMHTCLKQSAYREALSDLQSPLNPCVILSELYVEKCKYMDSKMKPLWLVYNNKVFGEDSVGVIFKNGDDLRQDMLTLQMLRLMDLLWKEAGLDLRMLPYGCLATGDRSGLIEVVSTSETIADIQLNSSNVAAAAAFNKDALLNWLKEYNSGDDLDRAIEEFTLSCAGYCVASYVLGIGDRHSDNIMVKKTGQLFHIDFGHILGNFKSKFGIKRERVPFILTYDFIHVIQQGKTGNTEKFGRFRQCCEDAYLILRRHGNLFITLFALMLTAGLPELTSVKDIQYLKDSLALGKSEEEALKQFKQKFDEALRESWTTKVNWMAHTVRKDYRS

Homo sapiens = species: Homo sapiens; experiment: Inhibition of recombinant full-length human PI3K p120gamma R459Q mutant at 1 uM using phosphatidylinositol-4, 5-bisphosphate as substrate measured after 40 mins by fluorescence assay relative to control

With CN(C)C(=O)c1cc2cnc(Nc3ccc(NC(=O)CCCCCCCN=C=S)cc3)nc2n1C1CCCC1 the viability at 1 µM (A549 [1]) was 74.8%, the Activity (NCI-H1299 [2]) was “Active” and the Activity (NCI-H1299 [3]) was “Active”. The Activity (NCI-H1299 [4]) was “Active”, the Activity (NCI-H1299 [5]) was “Active” and the Activity (A549 [6]) was “Active”. It also gave an inhibition [7] of 38%, an inhibition [8] of 82% and an inhibition [9] of 90%. It also gave an inhibition [10] of 11%, an inhibition [11] of -5% and an inhibition [12] of 63%. For the same molecule, the inhibition [13] was -6%, the inhibition [14] was 66% and the inhibition [15] was 6%. The inhibition [16] was 24%, the inhibition [17] was -2% and the inhibition [18] was 1%. For the same molecule, the inhibition [19] was 5%, the inhibition [20] was 12% and the inhibition [21] was 26%. The inhibition [22] was 6%, the inhibition [23] was 5% and the inhibition (Homo sapiens) was 14%.
